# Measurements from ChEMBL document CHEMBL5154634, “A Modular Synthetic Route Involving N-Aryl-2-nitrosoaniline Intermediates Leads to a New Series of 3-Substituted Halogenated Phenazine Antibacterial Agents” (J Med Chem, 2021).
# How the values were obtained:
# Enterococcus faecium [1] = assay: Antibacterial activity against vancomycin-resistant Enterococcus faecium ATCC 700221 assessed as bacterial growth inhibition incubated for 16 hrs by broth microdilution susceptibility test; format: functional
# Procedure, shortened: (§1)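 CLSI broth microdilution with 11 twofold dilutions (0.05–50 μM). Medium was LB for the staphylococci and BHI for VRE 700221. About 10^5 cells per well from a log-phase culture. […] DMSO vehicle up to 0.5% v/v. At least three independent experiments.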
# Staphylococcus aureus [2] = assay: Antibacterial activity against methicillin-resistant Staphylococcus aureus BAA-44 assessed as bacterial growth inhibition incubated for 16 hrs by broth microdilution susceptibility test; format: functional; procedure, shortened: as §1
# Staphylococcus aureus [3] = assay: Antibacterial activity against methicillin-resistant Staphylococcus aureus BAA-1707 assessed as bacterial growth inhibition incubated for 16 hrs by broth microdilution susceptibility test; format: functional
# Procedure, shortened: (§2)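 CLSI broth microdilution with 11 twofold dilutions (0.05–50 μM). About 10^5 cells per well from a log-phase culture. DMSO vehicle up to 0.5% v/v. At least three independent experiments.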
# [4] = test system: Staphylococcus epidermidis; assay: Antibacterial activity against methicillin-resistant Staphylococcus epidermidis ATCC 35984 assessed as bacterial growth inhibition incubated for 16 hrs by broth microdilution susceptibility test; format: functional; procedure, shortened: as §2
# HepG2 = assay: Cytotoxicity against human HepG2 cells assessed as reduction in cell viability […] by Alamar blue assay; format: toxicity, cell-based
# [5] = test system: Mycobacterium tuberculosis; assay: Antibacterial activity against Mycobacterium tuberculosis CDC1551 assessed as bacterial growth inhibition incubated for 5 days by luminescence based analysis; format: functional; settings: CDC1551, 120 h, time 5 day
# Procedure, shortened: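 Bioluminescent Mtb-lux CDC1551 reporter grown in Middlebrook 7H9 with 0.05% Tween 80, 10% OADC and kanamycin to OD600 0.4–0.8, then diluted to OD600 0.02. Added to twofold drug dilutions (0.003–200 μM). Incubated 5 days at 37 °C, 5% CO2. Luminescence read against 1% DMSO and 10 μM rifampicin controls to give % growth inhibition. MIC taken from a modified Gompertz fit.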
# HeLa = assay: Cytotoxicity against human HeLa cells assessed as reduction in cell viability incubated for 24 hrs by LDH release assay; format: toxicity, cell-based
# Procedure, shortened: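 HeLa cells in DMEM with 10% FBS, treated at 70–80% confluence with 25, 50 and 100 μM for 24 h. LDH in supernatant measured by 30 min reaction at room temperature, then stop solution and absorbance at 490 nm. Controls: 2% Triton X-100 (maximum), medium only, DMSO vehicle. Three independent experiments.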
# [6] = Dissociation constant, pKa of the compound at 125 uM by UV-vis spectrophotometric analysis; format: physicochemical
# Procedure, shortened: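 Compound at 125 μM final in phosphate buffers (KH₂PO₄/Na₂HPO₄) in 1:1 water/methanol, pH 4.07–9.66; ammonium hydroxide added for pH above 9.80. UV-vis scans 200–800 nm to find λmax of phenol and phenolate forms. Absorbance at each λmax plotted against pH.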
# Enterococcus faecalis [7] = assay: Antibacterial activity against Enterococcus faecalis OG1RF ATCC 47077 assessed as bacterial growth inhibition incubated for 16 hrs by broth microdilution susceptibility test; format: functional
# Staphylococcus aureus [8] = assay: Antibiofilm activity against methicillin-resistant Staphylococcus aureus BAA-1707 biofilms assessed as biofilm eradication incubated for 24 hrs followed by incubation for 24 hrs in fresh medium by Calgary biofilm device assay; format: functional
# Procedure, shortened: (§3)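 Calgary biofilm device. Mid-log culture diluted 1000-fold in TSB with 0.5% glucose; biofilms grown on pegs 24 h at 37 °C. Pegs washed and challenged with twofold compound dilutions for 24 h at 37 °C, then moved to fresh medium for 24 h. MBEC is the lowest concentration leaving wells non-turbid. At least three independent experiments.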
# Erythrocyte = assay: Hemolytic activity against human RBC at 200 uM measured after 1 hr; format: toxicity, cell-based
# Procedure, shortened: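 2% hRBCs exposed to compound at 200 μM final, added from DMSO stock, for 1 h at 37 °C. Supernatant OD read at 405 nm. Hemolysis normalized between DMSO (0%) and Triton X (100%); three independent experiments.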
# J774 = assay: Cytotoxicity against mouse J774 cells assessed as reduction in cell viability […] by Alamar blue assay; format: toxicity, cell-based
# Staphylococcus aureus [9] = assay: Bactericidal activity against methicillin-resistant Staphylococcus aureus BAA-1707 planktonic cells assessed as planktonic eradication incubated for 24 hrs followed by incubation for overnight in fresh medium by Calgary biofilm device assay; format: functional
# Procedure, shortened: (§4)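 Calgary biofilm device. Biofilms grown 24 h at 37 °C in TSB with 0.5% glucose, then challenged 24 h with twofold compound dilutions. 20 μL of challenge medium transferred into fresh TSB with 0.5% glucose and incubated overnight at 37 °C. MBC is the concentration with no visible turbidity. At least three independent experiments.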
# [10] = test system: Mycobacterium tuberculosis; assay: Antibacterial activity against Mycobacterium tuberculosis H37Ra ATCC 25177 assessed as bacterial growth inhibition incubated for 7 days by absorbance based analysis; format: functional; settings: H37Ra ATCC 25177, 168 h, time 7 day
# Procedure, shortened: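 H37Ra grown 2 weeks in Middlebrook 7H9, then diluted to OD600 0.01. Compounds added in twofold dilutions, final 0.024–50 μM, with 0.5% DMSO and streptomycin as positive control. Incubated 7 days at 37 °C. MIC is the lowest concentration with no growth, with OD600 recorded. At least three independent experiments.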
# [11] = test system: Staphylococcus epidermidis; assay: Bactericidal activity against methicillin-resistant Staphylococcus epidermidis ATCC 35984 planktonic cells assessed as planktonic eradication incubated for 24 hrs followed by incubation for overnight in fresh medium by Calgary biofilm device assay; format: functional; procedure, shortened: as §4
# Enterococcus faecalis [12] = assay: Antibiofilm activity against Enterococcus faecalis OG1RF ATCC 47077 biofilms assessed as biofilm eradication incubated for 24 hrs followed by incubation for 24 hrs in fresh medium by Calgary biofilm device assay; format: functional
# Procedure, shortened: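 Calgary biofilm device. Biofilms grown 24 h at 37 °C in BHI from mid-log culture diluted 1000-fold. Pegs washed and then challenged 24 h with twofold serial dilutions. Pegs moved to fresh BHI for 24 h recovery. MBEC = lowest concentration leaving no turbidity; at least three independent experiments.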
# Enterococcus faecium [13] = assay: Antibiofilm activity against methicillin-resistant vancomycin-resistant Enterococcus faecium ATCC 700221 biofilms assessed as biofilm eradication incubated for 24 hrs followed by incubation for 24 hrs in fresh medium by Calgary biofilm device assay; format: functional; procedure, shortened: as §3
# Enterococcus faecium [14] = assay: Bactericidal activity against methicillin-resistant vancomycin-resistant Enterococcus faecium ATCC 700221 planktonic cells assessed as planktonic eradication incubated for 24 hrs followed by incubation for overnight in fresh medium by Calgary biofilm device assay; format: functional; procedure, shortened: as §4
# [15] = test system: Staphylococcus epidermidis; assay: Antibiofilm activity against methicillin-resistant Staphylococcus epidermidis ATCC 35984 biofilms assessed as biofilm eradication incubated for 24 hrs followed by incubation for 24 hrs in fresh medium by Calgary biofilm device assay; format: functional; procedure, shortened: as §3
# Enterococcus faecalis [16] = assay: Bactericidal activity against […] Enterococcus faecalis OG1RF ATCC 47077 planktonic cells assessed as planktonic eradication incubated for 24 hrs followed by incubation for overnight in fresh medium by Calgary biofilm device assay; format: functional
# Procedure, shortened: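 Calgary biofilm device in BHI. Biofilms grown 24 h at 37 °C and challenged 24 h with twofold compound dilutions. Challenge medium subcultured 1:10 into fresh BHI overnight at 37 °C. MBC is the concentration with no turbidity. At least three independent experiments.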
Compound,MIC (Enterococcus faecium [1]) [µM],MIC (Staphylococcus aureus [2]) [µM],MIC (Staphylococcus aureus [3]) [µM],MIC [4] [µM],IC50 (HepG2) [µM],MIC [5] [µM],IC50 (HeLa) [µM],pKa at 125 µM [6],MIC (Enterococcus faecalis [7]) [µM],MBEC (Staphylococcus aureus [8]) [µM],Activity (Erythrocyte),IC50 (J774) [µM],MBC (Staphylococcus aureus [9]) [µM],MIC [10] [µM],MBC [11] [µM],MBEC (Enterococcus faecalis [12]) [µM],MBEC (Enterococcus faecium [13]) [µM],MBC (Enterococcus faecium [14]) [µM],MBEC [15] [µM],MBC (Enterococcus faecalis [16]) [µM]
Oc1cc(Cl)cc2nc3c(Oc4ccccc4)cccc3nc12,,3.13,3.13,3.13,,,,,,,,,,,,,,,,
Oc1cc(Cl)cc2nc3c(Cl)cc(Cl)cc3nc12,,0.3,,,> 200,2.31,> 100,6.89,9.38,75,<= 1%,> 200,18.8,3.13,,,,,,
Oc1c(Br)c(Cl)c(Br)c2nc3c(Oc4ccccc4)cccc3nc12,0.15,0.1,,0.2,> 200,3.01,> 100,,0.78,1.56,2.6%,> 200,[…],3.13,1.56,75,0.39,0.78,,
Oc1c(Br)c(Cl)c(Br)c2nc3ccc(Br)cc3nc12,0.3,1.56,,0.1,,,,,0.78,12.5,5.1%,,12.5,,6.25,,,4.69,6.25,
Oc1c(Br)c(Cl)c(Br)c2nc3ccc(I)cc3nc12,,,0.15,0.3,,,,,1.56,,3%,,12.5,,6.25,,3.13,4.69,6.25,
Oc1cc(Cl)cc2nc3ccc(I)cc3nc12,3.13,1.56,0.78,,,,100,,,37.5,1.9%,,37.5,,,,,,,
Cc1ccc2nc3c(O)c(Br)c(Cl)c(Br)c3nc2c1C,0.08,,0.05,≤ 0.05,> 200,3.62,,,0.2,,<= 1%,> 200,,,3.13,,0.3,0.78,,
CCCCCCCCCC(=O)N[C@@H](Cc1c[nH]c2ccccc12)C(=O)N[C@H](CC(N)=O)C(=O)N[C@@H](CC(=O)O)C(=O)N[C@@H]1C(=O)NCC(=O)N[C@@H](CCCN)C(=O)N[C@@H](CC(=O)O)C(=O)N[C@H](C)C(=O)N[C@@H](CC(=O)O)C(=O)NCC(=O)N[C@H](CO)C(=O)N[C@@H]([C@H](C)CC(=O)O)C(=O)N[C@@H](CC(=O)c2ccccc2N)C(=O)O[C@@H]1C,,,,,,,,,,>2000,,,,,,,93.8,375,,
Oc1cccc2nc3ccccc3nc12,> 50,50,50,37.5,,,,,> 50,,,,,,,,,,,
O=C(O)CN(CCN(CC(=O)O)CC(=O)O)CC(=O)O [EDETIC ACID],,125,,,,,,,500,>2000,<= 1%,,,,,>2000,,,,> 2000
Oc1c(Br)c(Cl)c(Br)c2nc3ccc(F)cc3nc12,0.78,0.2,0.15,,> 200,1.71,> 25,,,,<= 1%,> 200,12.5,,12.5,,,3.13,12.5,
